# Laboratory results: ChEMBL document CHEMBL3259620, “Structure-activity relationships and molecular modelling of new 5-arylidene-4-thiazolidinone derivatives as aldose reductase inhibitors and potential anti-inflammatory agents” (Eur J Med Chem, 2014)
# Calls of active or inactive are those of the source. No cut-off for these calls is given here.
# Target: Aldo-keto reductase family 1 member B1 (Bos taurus, UniProt P16116)
# Assay: Inhibition of bovine aldose reductase assessed as oxidation of NADPH
# Procedure, shortened: (§1)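 AR purified from bovine lens (specific activity 1.2 U/mg), 5 mU per assay. Mixture of 0.25 M sodium phosphate pH 6.8, 4.67 mM D,L-glyceraldehyde, 0.11 mM NADPH, 0.38 M ammonium sulphate, 0.5 mM EDTA, 1% DMSO final. NADPH oxidation followed as absorbance decrease at 340 nm, 37 °C. IC50 by nonlinear fit to one-site competition log dose–inhibition curve.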
row,SMILES,IC50 [nM]
1,COc1ccc(/C=C2\SC(=O)NC2=O)cc1OCC(N)=O,22600
2,COc1cc(/C=C2\SC(=S)NC2=O)ccc1OCC(N)=O,11600
3,COc1ccc(/C=C2\SC(=S)N(CC(=O)O)C2=O)cc1OCC(N)=O,130
4,COc1cc(/C=C2\SC(=O)N(CC(=O)O)C2=O)ccc1OCC(N)=O,500
5,NC(=O)COc1ccc(/C=C2\SC(=S)N(CC(=O)O)C2=O)cc1,130
6,NC(=O)COc1cccc(/C=C2\SC(=O)N(CC(=O)O)C2=O)c1,1010
7,COc1cc(/C=C2\SC(=O)NC2=O)ccc1OCC(N)=O,33900
8,COc1ccc(/C=C2\SC(=O)N(CC(=O)O)C2=O)cc1OCC(N)=O,520
9,NC(=O)COc1cccc(/C=C2\SC(=S)NC2=O)c1,8650
10,COc1cc(/C=C2\SC(=S)N(CC(=O)O)C2=O)ccc1OCC(N)=O,110
11,NC(=O)COc1cccc(/C=C2\SC(=O)NC2=O)c1,21500
12,COc1ccc(/C=C2\SC(=S)NC2=O)cc1OCC(N)=O,9200
13,NC(=O)COc1cccc(/C=C2\SC(=S)N(CC(=O)O)C2=O)c1,130
14,NC(=O)COc1ccc(/C=C2\SC(=O)N(CC(=O)O)C2=O)cc1,560

# Target: T1, Nuclear factor NF-kappa-B complex (Homo sapiens) (UniProt Q00653+P19838+Q04206)
# Assay: Inhibition of IFN-gamma/histamine-induced NF-kappaB activation in human NCTC-2544 cells assessed as inhibition of nuclear translocation at 10 to 20 uM after 48 hrs by Western blot analysis
# Assay type: cell-based
# Procedure, shortened: (§2)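 NCTC 2544 keratinocytes kept at 37 °C in 95% air/5% CO2, medium with 10% foetal calf serum plus penicillin/streptomycin, plated 1.5 × 10⁶ per dish 24 h beforehand. Stimulated with 200 U/ml IFN-γ and 10^-4 M histamine while exposed to compound; after 48 h, lysates (50 µg protein) run in Western blots against NF-κB p50 (nuclear activated form) or iNOS, signal normalized to α-tubulin. Each experiment at least three times in triplicate, mean ± SEM.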
# T1 sequence (P19838 whole entry, looked up): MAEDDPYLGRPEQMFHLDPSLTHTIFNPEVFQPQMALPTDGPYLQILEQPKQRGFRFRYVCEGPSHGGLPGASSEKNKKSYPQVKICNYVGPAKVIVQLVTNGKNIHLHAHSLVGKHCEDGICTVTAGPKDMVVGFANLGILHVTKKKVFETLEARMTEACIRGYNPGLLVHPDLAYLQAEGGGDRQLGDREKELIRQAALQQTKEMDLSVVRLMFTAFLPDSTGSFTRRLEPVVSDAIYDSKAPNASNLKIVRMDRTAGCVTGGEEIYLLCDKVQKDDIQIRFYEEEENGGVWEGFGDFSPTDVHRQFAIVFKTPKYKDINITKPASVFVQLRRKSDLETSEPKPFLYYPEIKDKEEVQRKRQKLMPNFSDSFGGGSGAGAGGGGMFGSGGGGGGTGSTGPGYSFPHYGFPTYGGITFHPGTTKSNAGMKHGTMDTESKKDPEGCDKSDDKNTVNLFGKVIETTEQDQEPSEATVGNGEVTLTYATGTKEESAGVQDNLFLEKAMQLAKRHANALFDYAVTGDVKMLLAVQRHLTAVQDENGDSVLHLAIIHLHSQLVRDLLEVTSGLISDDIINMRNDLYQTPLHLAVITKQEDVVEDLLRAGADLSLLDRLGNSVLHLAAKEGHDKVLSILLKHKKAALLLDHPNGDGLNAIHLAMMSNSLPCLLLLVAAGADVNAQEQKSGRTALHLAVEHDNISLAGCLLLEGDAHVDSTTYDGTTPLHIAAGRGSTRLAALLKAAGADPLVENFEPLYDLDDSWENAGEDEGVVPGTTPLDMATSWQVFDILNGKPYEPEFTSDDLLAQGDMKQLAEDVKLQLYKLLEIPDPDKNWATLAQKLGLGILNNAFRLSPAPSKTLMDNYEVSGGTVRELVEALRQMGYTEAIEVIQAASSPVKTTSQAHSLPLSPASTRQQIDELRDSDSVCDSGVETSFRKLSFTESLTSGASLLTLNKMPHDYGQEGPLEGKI
# T1 sequence (Q00653 whole entry, looked up): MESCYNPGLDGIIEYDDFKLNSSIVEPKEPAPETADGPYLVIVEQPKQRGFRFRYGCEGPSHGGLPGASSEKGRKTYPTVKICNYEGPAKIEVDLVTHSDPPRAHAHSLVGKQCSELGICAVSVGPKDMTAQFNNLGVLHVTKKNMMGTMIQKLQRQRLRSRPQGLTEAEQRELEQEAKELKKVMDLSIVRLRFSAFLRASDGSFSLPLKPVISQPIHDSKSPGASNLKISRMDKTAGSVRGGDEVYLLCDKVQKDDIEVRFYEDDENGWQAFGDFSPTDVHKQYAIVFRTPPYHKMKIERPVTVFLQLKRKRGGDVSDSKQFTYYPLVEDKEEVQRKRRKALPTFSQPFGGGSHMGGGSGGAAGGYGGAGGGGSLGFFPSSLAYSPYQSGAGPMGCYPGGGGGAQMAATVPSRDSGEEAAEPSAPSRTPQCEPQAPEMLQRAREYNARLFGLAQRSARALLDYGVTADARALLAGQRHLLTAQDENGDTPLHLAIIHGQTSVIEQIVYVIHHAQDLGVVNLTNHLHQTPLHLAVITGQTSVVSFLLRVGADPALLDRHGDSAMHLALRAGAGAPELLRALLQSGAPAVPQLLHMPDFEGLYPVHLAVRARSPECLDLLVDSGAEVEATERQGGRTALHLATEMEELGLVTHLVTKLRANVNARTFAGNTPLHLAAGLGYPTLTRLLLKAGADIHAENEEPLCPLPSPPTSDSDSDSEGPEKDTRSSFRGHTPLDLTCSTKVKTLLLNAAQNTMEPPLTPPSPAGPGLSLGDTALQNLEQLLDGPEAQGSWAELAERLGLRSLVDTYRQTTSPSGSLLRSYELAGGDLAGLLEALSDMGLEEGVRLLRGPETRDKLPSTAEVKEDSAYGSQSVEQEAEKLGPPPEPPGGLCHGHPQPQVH
# T1 sequence (Q04206 whole entry, looked up): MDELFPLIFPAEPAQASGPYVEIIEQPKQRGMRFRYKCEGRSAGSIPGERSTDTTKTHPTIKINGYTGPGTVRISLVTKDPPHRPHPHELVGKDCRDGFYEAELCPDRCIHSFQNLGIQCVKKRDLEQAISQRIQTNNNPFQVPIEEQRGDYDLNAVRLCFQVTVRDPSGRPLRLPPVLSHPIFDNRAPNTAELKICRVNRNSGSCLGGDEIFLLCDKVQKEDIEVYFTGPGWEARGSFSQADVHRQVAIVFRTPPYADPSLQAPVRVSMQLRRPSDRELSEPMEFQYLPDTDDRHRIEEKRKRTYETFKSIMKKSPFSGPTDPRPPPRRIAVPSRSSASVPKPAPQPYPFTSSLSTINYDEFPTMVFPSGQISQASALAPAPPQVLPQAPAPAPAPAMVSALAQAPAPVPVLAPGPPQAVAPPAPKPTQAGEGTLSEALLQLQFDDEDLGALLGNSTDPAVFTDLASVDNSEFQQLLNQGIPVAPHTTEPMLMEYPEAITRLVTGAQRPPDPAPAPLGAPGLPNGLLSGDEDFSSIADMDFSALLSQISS
row,SMILES,NF-kappaB nuclear translocation inhibition (active/not active)
1,COc1ccc(/C=C2\SC(=S)N(CC(=O)O)C2=O)cc1OCC(N)=O,Active
2,NC(=O)COc1cccc(/C=C2\SC(=S)NC2=O)c1,inactive
3,COc1cc(/C=C2\SC(=S)N(CC(=O)O)C2=O)ccc1OCC(N)=O,Active
4,COc1ccc(/C=C2\SC(=S)NC2=O)cc1OCC(N)=O,inactive
5,NC(=O)COc1cccc(/C=C2\SC(=S)N(CC(=O)O)C2=O)c1,Active

# Target: T1, Nuclear factor NF-kappa-B complex (Homo sapiens)
# Assay: Inhibition of IFN-gamma/histamine-induced NF-kappaB activation in human NCTC-2544 cells assessed as inhibition of nuclear translocation at 10 uM after 48 hrs by Western blot analysis relative to sorbinil
# Assay type: cell-based
# Procedure, shortened: as §2
row,SMILES,inhibition
1,COc1ccc(/C=C2\SC(=S)N(CC(=O)O)C2=O)cc1OCC(N)=O,Active
2,O=C1NC(=O)[C@@]2(CCOc3ccc(F)cc32)N1,Active
3,COc1cc(/C=C2\SC(=S)N(CC(=O)O)C2=O)ccc1OCC(N)=O,Active
4,NC(=O)COc1cccc(/C=C2\SC(=S)N(CC(=O)O)C2=O)c1,Active

# Test system: NCTC-2544
# Assay: Antiinflammatory activity in human NCTC-2544 cells assessed as reduction of IFN-gamma/histamine-induced-induced iNOS expression at 10 to 20 uM after 48 hrs by Western blot analysis
# Assay type: functional, cell-based
# Procedure, shortened: as §2
row,SMILES,inhibition
1,COc1ccc(/C=C2\SC(=S)N(CC(=O)O)C2=O)cc1OCC(N)=O,Active
2,NC(=O)COc1cccc(/C=C2\SC(=S)NC2=O)c1,Active
3,COc1cc(/C=C2\SC(=S)N(CC(=O)O)C2=O)ccc1OCC(N)=O,Active
4,COc1ccc(/C=C2\SC(=S)NC2=O)cc1OCC(N)=O,Active
5,NC(=O)COc1cccc(/C=C2\SC(=S)N(CC(=O)O)C2=O)c1,inactive

# Test system: NCTC-2544
# Assay: Antiinflammatory activity in human NCTC-2544 cells assessed as reduction of IFN-gamma/histamine-induced-induced iNOS expression at 20 uM after 48 hrs by Western blot analysis relative to control level
# Assay type: functional, cell-based
# Procedure, shortened: as §2
row,SMILES,inhibition
1,COc1ccc(/C=C2\SC(=S)N(CC(=O)O)C2=O)cc1OCC(N)=O,Active
2,NC(=O)COc1cccc(/C=C2\SC(=S)NC2=O)c1,Active
3,COc1ccc(/C=C2\SC(=S)NC2=O)cc1OCC(N)=O,Active

# Target: Aldo-keto reductase family 1 member B1 (Bos taurus) (UniProt P16116)
# Assay: Inhibition of bovine aldose reductase assessed as oxidation of NADPH at 50 uM
# Procedure, shortened: as §1
row,SMILES,inhibition [%]
1,NC(=O)COc1ccc(/C=C2\SC(=O)NC2=O)cc1,40
2,NC(=O)COc1ccc(/C=C2\SC(=S)NC2=O)cc1,34
